Experimental data reported in ChEMBL document CHEMBL1145792, “Structure-activity relationships for 4-nitrobenzyl carbamates of 5-aminobenz[e]indoline minor groove alkylating agents as prodrugs for GDEPT in conjunction with E. coli nitroreductase” (J Med Chem, 2003).

Columns and labels:
WiDr [1] = test: Ratio of cytotoxicity in a non-NTR-expressing WiDr compared to that in NTR-expressing WiDr.; assay type: functional, Homo sapiens
Method in brief: (§1)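 Parental and stably NTR-transfected partner lines (V79puro/V79-NTRpuro, EMT6/EMT6-NTRpuro, WiDr/WiDr-NTRneo, SKOV3/SKOV-NTRneo) tested in parallel. Aerobic sulforhodamine B growth inhibition after an 18 h exposure, read 4–5 days later. Ratio is the NTR-ve IC50 over the NTR+ve IC50, calculated within each experiment.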

Ovarian cancer cell line [2] = test: Cytotoxicity in non-NTR-expressing human ovarian carcinoma cell line (SKOV).; assay type: functional, cell-based
V79 [3] = test: Ratio of cytotoxicity activity in a non-NTR-expressing V79 compared to that in NTR-expressing V79.; assay type: functional; method in brief: as §1
WiDr [4] = test: Cytotoxicity in non-NTR-expressing human colon carcinoma cell line (WiDr).; assay type: functional, cell-based
Ovarian cancer cell line [5] = test: Ratio of cytotoxicity in a non-NTR-expressing SKOV compared to that in NTR-expressing SKOV.; assay type: functional, Homo sapiens; method in brief: as §1
[6] = tested on: Mammary carcinoma cell line; test: Ratio of cytotoxicity in non-NTR-expressing EMT6 compared to that in NTR-expressing EMT6.; assay type: functional, Mus musculus; method in brief: as §1
[7] = tested on: Mammary carcinoma cell line; test: Cytotoxicity in non-NTR-expressing mouse mammary carcinoma cell line (EMT6).; assay type: functional, cell-based
V79 [8] = test: Cytotoxicity in non-NTR-expressing Chinese hamster fibroblast (V79).; assay type: functional, cell-based; settings: Cricetulus griseus
[9] = Partition coefficient (logP); assay type: physicochemical; settings: octanol/water
Method in brief: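 logP was calculated with prediction software, not measured.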

[10] = LogD value was determined; assay type: physicochemical; settings: octanol/water

| Compound | logP ([9]; read-out: logP) | logD [10] | Ratio (WiDr [1]) | IC50 (Ovarian cancer cell line [2]) | Ratio (V79 [3]) | IC50 (WiDr [4]) | Ratio (Ovarian cancer cell line [5]) | Ratio [6] | IC50 [7] | IC50 (V79 [8]) | logP [9] |
| --- | --- | --- | --- | --- | --- | --- | --- | --- | --- | --- | --- |
| COc1cc2cc(C(=O)N3CC(CCl)c4c3cc(NC(=O)OC(C)c3ccc([N+](=O)[O-])cc3)c3ccccc43)[nH]c2c(OC)c1OC (stereo not drawn) | 4.9 |  | 6.6 | 158 nM | 1.67 | 154 nM | 5.65 | 11 | 79 nM | 62 nM |  |
| NC(=O)c1cc(N(CCBr)CCBr)c([N+](=O)[O-])cc1[N+](=O)[O-] | 2.68 |  | 174 | 58000 nM | 302 |  | 211 | 1380 | 54000 nM |  |  |
| CNc1cc2c(c3ccccc13)C(CCl)CN2C(=O)c1cc2cc(OC)c(OC)c(OC)c2[nH]1 (stereo not drawn) | 2.87 |  | 1.1 | 0.2 nM | 1.2 | 0.2 nM | 0.7 | 0.74 | 0.11 nM | 0.08 nM |  |
| COc1cc2cc(C(=O)N3CC(CCl)c4c3cc(NC(=O)OCc3ccc([N+](=O)[O-])cc3)c3ccccc43)[nH]c2c(OC)c1OC (stereo not drawn) | 4.55 |  | 33 | 62 nM | 10 | 391 nM | 12 | 112 | 193 nM | 89 nM |  |
| NC(=O)c1cc(N2CC2)c([N+](=O)[O-])cc1[N+](=O)[O-] [TRETAZICAR] |  |  | 51.2 | 174000 nM | 2090 |  | 317 | 930 | 710000 nM |  | 1.28 |
| CN(C)CCOc1ccc2[nH]c(C(=O)N3CC(CCl)c4c3cc(NC(=O)OCc3ccc([N+](=O)[O-])cc3)c3ccccc43)cc2c1 (stereo not drawn) | 4.94 | 3.24 | 20 | 770 nM | 4.3 | 403 nM | 41 | 31 | 208 nM | 157 nM |  |
| COc1cc([N+](=O)[O-])ccc1COC(=O)Nc1ccc(COC(=O)Nc2cc3c(c4ccccc24)C(CCl)CN3C(=O)c2cc3cc(OC)c(OC)c(OC)c3[nH]2)cc1 (stereo not drawn) | 6.09 |  | 1.8 | 223 nM | 1.03 | 295 nM | 0.7 | 1.8 | 63 nM | 54 nM |  |
| COc1cc2cc(C(=O)N3CC(CCl)c4c3cc(N(C)C(=O)OCc3ccc([N+](=O)[O-])cc3)c3ccccc43)[nH]c2c(OC)c1OC (stereo not drawn) | 3.98 |  | 15 | 152 nM | 8.4 | 101 nM | 10 | 27 | 48 nM | 48 nM |  |
| CN(C)CCOc1ccc2[nH]c(C(=O)N3CC(CCl)c4c3cc(N)c3ccccc43)cc2c1 (stereo not drawn) | 2.26 | 0.53 | 1.9 | 13 nM | 1.2 | 6 nM | 1.6 | 0.6 | 1.9 nM | 2.6 nM |  |
| COc1cc2cc(C(=O)N3CC(CCl)c4c3cc(N)c3ccccc43)[nH]c2c(OC)c1OC (stereo not drawn) | 1.87 |  | 0.9 | 1.1 nM | 0.9 | 1.6 nM | 0.6 | 2 | 0.37 nM | 0.33 nM |  |

More lines, main results first:

| logP ([9]; read-out: logP) | logD [10] | Compound | Ratio (WiDr [1]) | IC50 (Ovarian cancer cell line [2]) | Ratio (V79 [3]) | IC50 (WiDr [4]) | Ratio (Ovarian cancer cell line [5]) | Ratio [6] | IC50 [7] | IC50 (V79 [8]) | logP [9] |
| --- | --- | --- | --- | --- | --- | --- | --- | --- | --- | --- | --- |
| 4.77 |  | COc1cc([N+](=O)[O-])ccc1COC(=O)Nc1cc2c(c3ccccc13)C(CCl)CN2C(=O)c1cc2cc(OC)c(OC)c(OC)c2[nH]1 (stereo not drawn) | 47 | 59 nM | 6 | 141 nM | 17 | 108 | 174 nM | 39 nM |  |
| 4.95 | 2.74 | COc1cc2cc(C(=O)N3CC(CCl)c4c3cc(NC(=O)OCc3ccc([N+](=O)[O-])cc3OCCCN(C)C)c3ccccc43)[nH]c2c(OC)c1OC (stereo not drawn) | 3.8 | 189 nM | 1.45 | 269 nM | 3.6 | 3.4 | 74 nM | 45 nM |  |
| 3.38 |  | COc1cc2cc(C(=O)N3CC(CCl)c4c3cc(NC(=O)OCc3ccc([N+](=O)[O-])cc3OCC(O)CO)c3ccccc43)[nH]c2c(OC)c1OC (stereo not drawn) | 25 | 114 nM | 1.75 | 129 nM | 40 | 13 | 44 nM | 42 nM |  |
| 4.57 |  | COc1cc2cc(C(=O)N3CC(CCl)c4c3cc(NC(=O)OCc3ccc([N+](=O)[O-])cc3OCCCO)c3ccccc43)[nH]c2c(OC)c1OC (stereo not drawn) | 91 | 145 nM | 11 | 191 nM | 58 | 91 | 47 nM | 48 nM |  |
| 4.55 | 4.06 | COc1cc2cc(C(=O)N3CC(CCl)c4c3cc(NC(=O)OCc3ccc([N+](=O)[O-])cc3OCCCN3CCOCC3)c3ccccc43)[nH]c2c(OC)c1OC (stereo not drawn) | 9 | 88 nM | 2.6 | 98 nM | 6.5 | 6 | 24 nM | 20 nM |  |
| 4.47 |  | COCCOc1cc([N+](=O)[O-])ccc1COC(=O)Nc1cc2c(c3ccccc13)C(CCl)CN2C(=O)c1cc2cc(OC)c(OC)c(OC)c2[nH]1 (stereo not drawn) | 45 | 106 nM | 17 | 110 nM | 67 | 78 | 33 nM | 31 nM |  |
| 3.79 |  | COc1cc2cc(C(=O)N3CC(CCl)c4c3cc(NC(=O)OCc3ccc([N+](=O)[O-])cc3OCCO)c3ccccc43)[nH]c2c(OC)c1OC (stereo not drawn) | 148 | 224 nM | 11 | 295 nM | 84 | 104 | 107 nM | 63 nM |  |
